Test results from ChEMBL document CHEMBL4725234, “Structure-activity relationship analyses of fusidic acid derivatives highlight crucial role of the C-21 carboxylic acid moiety to its anti-mycobacterial activity” (Bioorg Med Chem, 2020).
Converted amounts (≈) assume the structure as drawn.

Tests used:
[1] = tested on: Mycobacterium tuberculosis; assay: Antimycobacterial activity against Mycobacterium tuberculosis H37Rv; type: functional
Summary of the method: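 Drug-sensitive M. tuberculosis H37Rv grown in a glycerol-containing medium; MIC99 is the minimum concentration that inhibits growth of 99% of the bacterial population.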

[2] = tested on: CHO-K1; assay: Cytotoxicity against CHOK1 cells assessed as reduction in cell viability; type: cell-based; details: Cricetulus griseus

Compound	MIC99 [1]	IC50 [2]
CC(=O)O[C@H]1C[C@@]2(C)[C@@H](C[C@@H](O)[C@H]3[C@@]4(C)CC/C(=N\O)[C@@H](C)[C@@H]4CC[C@@]32C)/C1=C(\CCC=C(C)C)C(=O)O	2.5 µM (≈ 1.32 µg/mL)	164 µM
CC(=O)O[C@H]1C[C@@]2(C)[C@@H](C[C@@H](O)[C@H]3[C@@]4(C)CC[C@@H](O)[C@@H](C)[C@@H]4CC[C@@]32C)/C1=C(\CCC=C(C)C)C(=O)NNS(=O)(=O)c1ccc(C)cc1	> 125 µM	48.2 µM
CCCS(=O)(=O)NNC(=O)/C(CCC=C(C)C)=C1\[C@@H](OC(C)=O)C[C@@]2(C)[C@H]1C[C@@H](O)[C@H]1[C@@]3(C)CC[C@@H](O)[C@@H](C)[C@@H]3CC[C@@]12C	40 µM (≈ 25.5 µg/mL)	79.7 µM
CCO[C@H]1C[C@@]2(C)[C@@H](C[C@@H](O)[C@H]3[C@@]4(C)CC[C@@H](O)[C@@H](C)[C@@H]4CC[C@@]32C)/C1=C(\CCC=C(C)C)C(=O)O	0.8 µM (≈ 0.402 µg/mL)	48.1 µM
CC(=O)O[C@H]1C[C@@]2(C)[C@@H](C[C@@H](O)[C@H]3[C@@]4(C)CC[C@@H](O)[C@@H](C)[C@@H]4CC[C@@]32C)/C1=C(\CCCC(C)C)C(=O)NNS(C)(=O)=O	10 µM (≈ 6.11 µg/mL)	97.8 µM
CC(=O)O[C@H]1C[C@@]2(C)[C@@H](C[C@@H](O)[C@H]3[C@@]4(C)CC[C@@H](O)[C@@H](C)[C@@H]4CC[C@@]32C)/C1=C(\CCC=C(C)C)C(=O)O [FUSIDIC ACID]	0.6 µM (≈ 0.31 µg/mL)	> 194 µM
CC(=O)O[C@H]1C[C@@]2(C)[C@@H](C[C@@H](O)[C@H]3[C@@]4(C)CC[C@@H](O)[C@@H](C)[C@@H]4CC[C@@]32C)/C1=C(\CCC=C(C)C)c1n[nH]c(=S)o1	80 µM (≈ 45.8 µg/mL)	70 µM
CCCCCCCCCCCCCCCCNC(=O)/C(CCC=C(C)C)=C1\[C@@H](OC(C)=O)C[C@@]2(C)[C@H]1C[C@@H](O)[C@H]1[C@@]3(C)CC[C@@H](O)[C@@H](C)[C@@H]3CC[C@@]12C	> 125 µM	> 135 µM
CC(=O)O[C@H]1C[C@@]2(C)[C@@H](C[C@@H](O)[C@H]3[C@@]4(C)CC[C@@H](O)[C@@H](C)[C@@H]4CC[C@@]32C)/C1=C(\CCC=C(C)C)c1nc(C)no1	> 125 µM	47.8 µM
CC(C)=CCC/C(C(=O)NNS(C)(=O)=O)=C1/[C@@H](O)C[C@@]2(C)[C@H]1C[C@@H](O)[C@H]1[C@@]3(C)CC[C@@H](O)[C@@H](C)[C@@H]3CC[C@@]12C	40 µM (≈ 22.7 µg/mL)	32 µM
CC(=O)O[C@H]1C[C@@]2(C)[C@@H](C[C@@H](O)[C@H]3[C@@]4(C)CC[C@@H](O)[C@@H](C)[C@@H]4CC[C@@]32C)/C1=C(\CCC=C(C)C)C(=O)Nc1nn[nH]n1	40 µM (≈ 23.4 µg/mL)	> 171 µM
CCc1noc(/C(CCC=C(C)C)=C2\[C@@H](OC(C)=O)C[C@@]3(C)[C@H]2C[C@@H](O)[C@H]2[C@@]4(C)CC[C@@H](O)[C@@H](C)[C@@H]4CC[C@@]23C)n1	> 125 µM	71.7 µM
CCCCCCCCCCCCNC(=O)/C(CCC=C(C)C)=C1\[C@@H](OC(C)=O)C[C@@]2(C)[C@H]1C[C@@H](O)[C@H]1[C@@]3(C)CC[C@@H](O)[C@@H](C)[C@@H]3CC[C@@]12C	> 125 µM	> 146 µM
CC(=O)O[C@H]1C[C@@]2(C)[C@@H](C[C@@H](O)[C@H]3[C@@]4(C)CC[C@@H](O)[C@@H](C)[C@@H]4CC[C@@]32C)/C1=C(\CCC=C(C)C)C(=O)NNS(C)(=O)=O	10 µM (≈ 6.09 µg/mL)	92.2 µM
CC(=O)O[C@H]1C[C@@]2(C)[C@@H](C[C@@H](O)[C@H]3[C@@]4(C)CC[C@@H](O)[C@@H](C)[C@@H]4CC[C@@]32C)/C1=C(\CCC=C(C)C)C(=O)NNS(=O)(=O)c1ccc(Cl)cc1	> 125 µM	53.2 µM
CCCCCCCCCCCCCCNC(=O)/C(CCC=C(C)C)=C1\[C@@H](OC(C)=O)C[C@@]2(C)[C@H]1C[C@@H](O)[C@H]1[C@@]3(C)CC[C@@H](O)[C@@H](C)[C@@H]3CC[C@@]12C	> 125 µM	> 140 µM
